From PubChem
Platelet DG rel: inhibitors of platelet dense granule secretion, primary screen, cell-based, MLPCN, human platelets; human platelet-rich plasma, SFLLRN dense granule ATP release, luminescence; inhibition, %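 (compounds screened at 7.5 µM in platelet-rich plasma)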; actives 0.22% (n = 300,000);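 active = mean replicate score, as percent of positive control, at or above 50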
thrombin 1536: human alpha-thrombin inhibitors, primary screen, counter-screen for coagulation protease inhibitor project, biochemical, 1536-well, fluorogenic AMC substrate | AID 1046, 2008 | Prothrombin (Homo sapiens), P00734 | actives 0.26% (n = 220,000) | inhibition, % at 5 µM | Boc-VPR-AMC fluorogenic substrate cleavage;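 active = inhibition at or above 40%; inactive = inhibition below 40%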;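 note: 0% = enzyme with no compound and 100% = wells without enzyme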
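Material: Human alpha-thrombin protein | Buffer or medium: pH 7.5 Tris-saline with Tween 20 | Reagent: Boc-VPR-AMC substrate, 15 µM final | Schedule: Reaction at ambient temperature | Detection: AMC fluorescence at 355 nm excitation and 460 nm emission | Evaluation: Percent inhibition scaled between no-compound controls and no-enzyme blanks | Controls: no-compound enzyme wells and no-enzyme blanks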
FXIa inh: human FXIa protease inhibitors, primary screen, biochemical, 1536-well; purified FXIa, Boc-Glu-Ala-Arg-AMC fluorogenic substrate; inhibition, % at 5 µM; actives 0.14% (n = 220,000); AID 798, 2007;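 active = inhibition of at least 40%; inactive = inhibition below 40%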;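 note: fluorescence of freed AMC excited at 355 nm; 0% = enzyme without compound and 100% = no enzyme blank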
FXIIa inh 1536: human FXIIa protease inhibitors, primary screen, biochemical, 1536-well; inhibition, % at 5 µM; actives 0.3% (n = 220,000); purified FXIIa, Boc-QGR-AMC fluorogenic substrate, 2 h; Coagulation factor XII (Homo sapiens), P00748; AID 800, 2007; in the data active = inhibition above about 40%;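 note: 0% = enzyme with no compound and 100% = blank without enzyme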
Wee1 stabilizer: Wee1 degradation inhibitors, primary screen, cell-based, HeLa, Wee1K328M-luciferase, luminescence; HeLa Luc-Wee1K328M stability; 100% = proteasome inhibitor MG132 effect; reporter increase, % at 5 µM; AID 1321, 2008; Wee1-like protein kinase (Homo sapiens), P30291; actives 1.2% (n = 220,000);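 active = activation above the mean of all tested compounds plus 3 SD, set per screening run, cut at about 8.8% in these data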;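 note: cells exposed to compound for 20 h before luminescence read; 0% = DMSO alone and 100% = MG132 at 30 µM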
Target sequence (P30291 whole entry K328M): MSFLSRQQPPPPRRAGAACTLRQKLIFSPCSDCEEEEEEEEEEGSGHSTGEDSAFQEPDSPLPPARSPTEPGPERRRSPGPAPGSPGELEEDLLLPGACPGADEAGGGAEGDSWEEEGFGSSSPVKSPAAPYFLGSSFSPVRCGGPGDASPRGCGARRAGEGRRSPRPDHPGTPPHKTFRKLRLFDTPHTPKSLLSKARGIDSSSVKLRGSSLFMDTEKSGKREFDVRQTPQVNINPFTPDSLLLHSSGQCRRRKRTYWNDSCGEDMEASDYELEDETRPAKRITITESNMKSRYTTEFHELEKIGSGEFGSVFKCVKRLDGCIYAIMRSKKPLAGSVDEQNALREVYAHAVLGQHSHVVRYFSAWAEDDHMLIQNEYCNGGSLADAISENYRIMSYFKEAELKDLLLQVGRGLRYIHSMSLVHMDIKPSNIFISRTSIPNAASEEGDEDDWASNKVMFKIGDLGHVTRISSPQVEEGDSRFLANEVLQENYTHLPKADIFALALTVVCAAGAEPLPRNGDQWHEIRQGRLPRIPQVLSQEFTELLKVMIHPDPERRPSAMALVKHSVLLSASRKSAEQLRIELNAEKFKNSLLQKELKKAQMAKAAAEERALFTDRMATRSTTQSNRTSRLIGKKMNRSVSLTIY
hK5 inh: human KLK5 protease inhibitors, primary screen, biochemical, 1536-well; recombinant hK5, fluorogenic AMC substrate cleavage; actives 0.59% (n = 210,000); inhibition, % at 5 µM; Kallikrein-5 (Homo sapiens), Q9Y337;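 active = inhibition of 40% or more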;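 note: 0% = enzyme controls without compound and 100% = no-enzyme blanks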
The depositor's hits bear a star; i = inactive; / = no result given. The list is not random: actives were taken first. Their share in the collection is about 1.8%.

SMILES | Platelet DG rel | thrombin 1536 | FXIa inh | FXIIa inh 1536 | Wee1 stabilizer | hK5 inh
Cc1ccc(Cl)cc1N1CCN(C(=O)CN2C(=O)c3cccc4cccc2c34)CC1 | 7 | 24 | 4 | 7 | 3 | 62*
Cc1cc(C)cc(NC(=O)N2c3ccccc3NC(=O)CC2C)c1 (stereo not drawn) | / | -6 | 1 | 4 | 9.6* | -4
O=C(CCSCc1ccccc1F)NCCc1ccccc1 | -4 | -4 | 0 | -5 | 1 | -6
N=c1oc2ccccc2cc1-c1nc(-c2ccc(Cl)cc2)cs1 | -2 | 18 | 14 | 7 | -1 | 47*
CCN(Cc1ccccc1)C(=O)c1c(-c2ccccc2Cl)noc1C | -3 | / | / | / | / | /
CCOC(=O)CN1c2ccccc2NC(=O)CC1C (stereo not drawn) | -3 | -4 | -2 | 6 | 14* | -24
O=C(O)CCC(=O)Nc1nnc(C(F)(F)F)s1 | / | 6 | -1 | 3 | 0 | 43*
Cc1ccc(N=C2SC(C(=O)Nc3ccc(OC(F)(F)F)cc3)C(N)=C2C(=O)Nc2c(C)cc(C)cc2C)cc1 (stereo not drawn) | / | -7 | 1 | 5 | 11* | -3
Cc1nc(SCC(=O)NC(=O)NC(C)C)nc(C)c1C | 1 | 35 | 23 | 31 | 1 | 50*
O=C(Nc1ncc(Cc2ccccc2)s1)c1cccs1 | 9 | 0 | 34 | 42* | 9.0* | -15
CC1CC(=O)Nc2ccccc2N1C(=O)CN1CCN(c2ccccc2)CC1 (stereo not drawn) | -2 | -4 | 0 | 3 | -3 | 19
O=C1c2oc3ccccc3c(=O)c2C(c2cccc(O)c2)N1CCCN1CCOCC1 (stereo not drawn) | 0 | -3 | 1 | 8 | -1 | -33
CC(=O)Nc1ccc(S(=O)(=O)N2c3ccccc3NC(=O)CC2C)c(Cl)c1 (stereo not drawn) | -17 | 2 | -1 | 5 | -1 | 2
CCCCn1c(SCn2nnc3ccccc3c2=O)nc2cc(S(N)(=O)=O)ccc21 | -6 | 1 | 3 | 14 | 6 | 6
CSCCC(NC(C)=O)C(=O)Oc1ccc2c3c(c(=O)oc2c1)CCCC3 (stereo not drawn) | / | -8 | -9 | -56 | 0 | i
COCCCN(C(=O)CSCc1c(C)noc1C)c1c(N)n(Cc2ccccc2)c(=O)[nH]c1=O | 1 | / | / | / | / | /
COC(=O)c1ccc(C(=O)NC2CCCc3c2cnn3-c2cc(F)cc(F)c2)nc1 (stereo not drawn) | 0 | / | / | / | / | /
c1ccc(N2CCN(c3nnc(Cc4cccnc4)c4ccccc34)CC2)nc1 | 1 | 5 | -1 | 4 | 1 | 43*
O=C1c2oc3ccccc3c(=O)c2C(c2cccc(F)c2)N1CCCO (stereo not drawn) | 15 | -2 | -7 | 51* | 0 | -3
Cc1ccc(NC(=O)c2cc(S(=O)(=O)N3CCCCC3)c[nH]2)cc1C | 27 | / | / | / | / | /
O=C1CC(O)(C(F)F)Oc2ccc3ccccc3c21 (stereo not drawn) | -1 | 3 | -5 | 16 | -1 | -1
CCCN1CCC2(CC1)C(C#N)=C(N)Oc1c2sc2nc(C)cc(C)c12 | 29 | 7 | 5 | 18 | -2 | -5
O=C(COc1ccc2c3c(c(=O)oc2c1)CCCC3)NCc1ccccn1 | 1 | / | / | / | / | /
Cc1nc(SCC(=O)NC(=O)NC(C)(C)C)nc(C)c1C | 16 | 1 | 1 | 6 | 7 | 2
CSCCC(NC(=O)OC(C)(C)C)C(=O)Oc1ccc2c(=O)c(-c3ccc4c(c3)OCCO4)coc2c1 (stereo not drawn) | / | 1 | 0 | 16 | 9.9* | 8
SMILES | Platelet DG rel | thrombin 1536 | FXIa inh | FXIIa inh 1536 | Wee1 stabilizer | hK5 inh
O=C(CCCSc1nc2ccccc2[nH]1)NC1CCCCC1 | 12 | -1 | 2 | 14 | 9.4* | 5
CC1CC(=O)Nc2ccccc2N1C(=O)Nc1ccc(F)cc1F (stereo not drawn) | 6 | -1 | 2 | 8 | -2 | 0
COC(=O)c1cccc(NC(=O)CCNC(=O)c2ccc([N+](=O)[O-])cc2)c1 | -5 | -9 | 5 | 13 | 2 | -9
Cc1ccc(S(=O)(=O)Nc2c(NC3CCCCC3)c3ccccc3oc2=O)c(C)c1 | 3 | / | / | / | / | /
CCCNC(=O)Nc1nc2ccccc2s1 | -2 | 2 | -1 | 9 | 9.2* | -1
CN1CCN(Cc2cccc(Oc3ccc(Cl)cc3)c2)CC1 | 12 | -5 | -13 | 3 | 10* | -7
CCN(CC)S(=O)(=O)c1ccc2c(c1)nc(CCC(=O)O)n2C | 60* | -8 | -2 | 7 | -2 | -2
CCc1ccccc1N(CC(=O)N1CCc2ccccc2C1)S(C)(=O)=O | -5 | / | / | / | / | /
COCCCNC(=O)CC1Oc2ccccc2NC1=O (stereo not drawn) | -22 | 16 | 14 | 11 | 0 | 56*
O=C(NC(=S)NCCN1CCOCC1)c1ccc(F)cc1 | 4 | -3 | 10 | 14 | 1 | -11
CCOC(=O)N1CCC(NC(=O)CCC(=O)N2CCOc3ccc(C)cc32)CC1 | -5 | 2 | 2 | 16 | 10* | -3
CC(=O)OCC1(C)CN(c2ccccc2)N(C(=O)c2ccc(C(C)(C)C)cc2)C1=O (stereo not drawn) | 6 | 43* | -5 | 1 | -1 | -1
NC(=O)c1ccsc1NC(=O)CSc1nnc(C2CC2)n1Cc1ccccc1 | -1 | 59* | 10 | 16 | 1 | 48*
COCCCNC(=O)c1c(N)n(-c2ccc3c(c2)OCO3)c2nc3ccccc3nc12 | -2 | 0 | -9 | -11 | -1 | 105*
C#CCNc1cc(-c2ccccc2)nc2ncnn12 | -2 | 5 | 2 | 6 | 0 | -7
C(=N\NC1=Nc2cccc3cccc1c23)/c1ccccc1 | -2 | -4 | 6 | 7 | 8.9* | -5
CSc1nc(Sc2ccccc2)c2ccccc2n1 | 0 | 9 | 2 | 3 | -2 | -18
CSc1nc(Sc2ccc(Cl)cc2)c2ccccc2n1 | 0 | 20 | 11 | 15 | 0 | 62*
CC1(C)CN(c2ccccc2)N(C(=O)c2ccc(F)cc2)C1=O | 15 | 74* | 15 | 25 | -1 | 64*
CCOc1ccccc1NC(=O)COC(=O)CSc1ccc(Cl)cc1 | 0 | -5 | 7 | 6 | 1 | -12
O=C(CSc1nnc(Cn2nnc(-c3ccccc3)n2)n1-c1ccccc1)Nc1ccc(F)cc1 | 7 | 69* | 9 | 6 | 0 | 85*
Clc1ccc(-c2csc(N3CCOCC3)n2)cc1 | -1 | 24 | 48* | 38 | 5 | 45*
